Source: ChEMBL document CHEMBL3351411, “Identification and synthesis of quinolizidines with anti-influenza a virus activity” (ACS Med Chem Lett, 2014)
Activity calls are given as the source filed them. No cut-off for these calls is given here.

Columns and labels:
[1] = test system: Influenza A virus; assay: Antiviral activity against Influenza A virus (A/Puerto Rico/8/34(H1N1)) infected in MDCK cells assessed as inhibition of virus-induced cytocidal activity after 48 hrs by CellTiter-Glo assay; format: functional, organism-based; details: A/Puerto Rico/8/1934(H1N1)
Procedure, shortened: (§1)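 MDCK cells infected with PR8 (mouse-adapted A/Puerto Rico/8/1934) or VR1679 at MOI = 1 and treated with compound at various concentrations for 2 days. Percent protection from virus killing was calculated by a formula. EC50 is the concentration giving 50% protection from the cytocidal effect. Values are mean ± SD of three independent experiments.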

[2] = Cytotoxicity against MDCK cells assessed as reduction in cell viability after 48 hrs by CellTiter-Glo assay; format: cell-based, Canis lupus familiaris; details: dog
Procedure, shortened: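 Uninfected MDCK cells were exposed to compound. CC50 is the concentration that reduced cell viability by 50%.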

[3] = test system: Influenza A virus H3N2; assay: Antiviral activity against Influenza A virus H3N2 VR1679 infected in MDCK cells assessed as inhibition of virus-induced cytocidal activity after 48 hrs by CellTiter-Glo assay; format: functional, organism-based; procedure, shortened: as §1
[4] = test system: Influenza A virus H3N2; assay: Antiviral activity against Influenza A virus H3N2 VR1679 infected in MDCK cells assessed as inhibition of viral nucleoprotein production at 10 uM after 6 hrs by immunostaining-based confocal microscopy; format: functional, organism-based
Procedure, shortened: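 VR1679 infected MDCK cells at MOI = 1 with compound at 10 μM for 6 h. Cells were immunostained with FITC-conjugated anti-NP antibodies and DAPI for nuclei, and viral NP was imaged by laser-scanning confocal microscopy. Infected cells without compound served as controls.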

[5] = test system: Influenza A virus H3N2; assay: Antiviral activity against Influenza A virus H3N2 VR1679 infected in MDCK cells assessed as inhibition of virus-induced cytocidal activity compound treated 4 hrs post infection by time of addition assay; format: functional, organism-based
Procedure, shortened: (§2)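 Time-of-addition assay: MDCK cells infected with VR1679 at MOI = 0.1, with compound added before infection or at various times post-infection. Percent protection of cells from virus killing was calculated by a formula. Data are the average of two independent experiments.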

[6] = test system: Influenza A virus H3N2; assay: Antiviral activity against Influenza A virus H3N2 VR1679 infected in MDCK cells assessed as inhibition of virus-induced cytocidal activity compound treated 6 hrs post infection by time of addition assay; format: functional, organism-based; procedure, shortened: as §2
[7] = test system: Influenza A virus H3N2; assay: Antiviral activity against Influenza A virus H3N2 VR1679 infected in MDCK cells assessed as inhibition of virus-induced cytocidal activity compound treated 2 hrs post infection by time of addition assay; format: functional, organism-based; procedure, shortened: as §2
[8] = test system: Influenza A virus H3N2; assay: Antiviral activity against Influenza A virus H3N2 VR1679 infected in MDCK cells assessed as inhibition of virus-induced cytocidal activity pretreated with compound before infection by time of addition assay; format: functional, organism-based; procedure, shortened: as §2
[9] = test system: MDCK; assay: Binding affinity to recombinant Influenza A virus (A/Puerto Rico/8/1934(H1N1)) nucleoprotein in culture medium assessed as protection from Influenza A virus H3N2 VR1679-induced MDCK cytocidal activity after 2 days by CellTiter-Glo assay; format: cell-based
Procedure, shortened: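 MDCK cells infected with VR1679 at MOI = 1, treated with compound with or without recombinant A/Puerto Rico/8/1934 NP at 500 μg/mL in the culture medium. Percent protection from virus killing was read 2 days after infection. Values are mean ± SD of three independent experiments.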

[10] = Selectivity ratio of EC50 for Influenza A virus (A/Puerto Rico/8/34(H1N1)) infected in MDCK cells to EC50 for Influenza A virus H3N2 VR1679 infected in MDCK cells; format: functional

CCN1CCCC2=C[C@H]3C[C@H](CN4CCCC[C@H]34)[C@@H]21
EC50 [1]: 7.7 µM
CC50 at 48 h [2]: > 80 µM

CN1CC2CC(C1)c1cccc(=O)n1C2 (configuration not stated)
EC50 [1]: > 80 µM
CC50 at 48 h [2]: > 80 µM

Cc1onc(-c2ccccc2)c1C(=O)N1CCN(c2ccc([N+](=O)[O-])cc2Cl)CC1 [NUCLEOZIN]
EC50 [1]: 0.71 µM
CC50 at 48 h [2]: > 80 µM

C1CN[C@@H]2C(C1)C[C@H]1C[C@@H]2CN2CCCC[C@H]12 (mixture of isomers)
EC50 [1]: 11.2 µM
CC50 at 48 h [2]: > 80 µM

C1=C2CCCN(CC3CCCCC3)[C@H]2[C@@H]2C[C@H]1[C@H]1CCCCN1C2
EC50 [1]: 29.3 µM
CC50 at 48 h [2]: > 80 µM

O=C1CCC[C@@H]2[C@H]3CCC[N+]4([O-])CCC[C@@H](CN12)[C@@H]34 (some centres not stated) [OXYMATRINE]
EC50 [1]: > 80 µM
CC50 at 48 h [2]: > 80 µM

O=C1CCC[C@@H]2[C@H]3CCCN4CCC[C@@H](CN12)[C@@H]34 [MATRINE]
EC50 [1]: > 80 µM
CC50 at 48 h [2]: > 80 µM

C1=C2CCCN(CC3CC3)[C@H]2[C@@H]2C[C@H]1[C@H]1CCCCN1C2
EC50 [1]: 15.1 µM
CC50 at 48 h [2]: > 80 µM

O=c1cccc2n1C[C@@H]1CNC[C@H]2C1 [CYTISINICLINE]
EC50 [1]: > 80 µM
CC50 at 48 h [2]: > 80 µM

CN1CCC[C@@H]2C[C@H]3C[C@H](CN4CCCC[C@H]34)[C@@H]21
EC50 [1]: 6.2 µM
CC50 at 48 h [2]: > 80 µM
inhibition [3]: Active
inhibition [4]: Active
inhibition [5]: Active
inhibition [6]: inactive
inhibition [7]: Active
inhibition [8]: Active
Activity [9]: Active

CC(C)CN1CCCC2=C[C@H]3C[C@H](CN4CCCC[C@H]34)[C@@H]21
EC50 [1]: 34.5 µM
CC50 at 48 h [2]: > 80 µM

C1CCN2C[C@@H]3C[C@@H](CN4CCCC[C@@H]34)[C@H]2C1 [SPARTEINE]
EC50 [1]: 19.7 µM
CC50 at 48 h [2]: > 80 µM

C1CCN2C[C@@H]3C[C@@H](CN4CCCC[C@H]34)[C@H]2C1
EC50 [1]: 21.3 µM
CC50 at 48 h [2]: > 80 µM

O=C(NCCN1CCCC2=C[C@H]3C[C@H](CN4CCCC[C@H]34)[C@@H]21)c1ccccc1F
EC50 [1]: 5.5 µM
CC50 at 48 h [2]: > 80 µM

CCOC(=O)C1=C[C@@H](OC(CC)CC)[C@H](NC(C)=O)[C@@H](N)C1 [OSELTAMIVIR]
EC50 [1]: > 80 µM
CC50 at 48 h [2]: > 80 µM
Ratio EC50 [10]: >200
EC50 [3]: > 80 µM
inhibition [4]: inactive
inhibition [5]: Active
inhibition [6]: inactive
inhibition [7]: Active
inhibition [8]: Active
Activity [9]: inactive

C1=C2CCCN(CC3CCC3)[C@H]2[C@@H]2C[C@H]1[C@H]1CCCCN1C2
EC50 [1]: 18.8 µM
CC50 at 48 h [2]: > 80 µM

O=C(c1ccc(C(=O)N2CCCC3=C[C@H]4C[C@H](CN5CCCC[C@H]45)[C@@H]32)s1)N1CCCC2=C[C@H]3C[C@H](CN4CCCC[C@H]34)[C@@H]21
EC50 [1]: 2.4 µM
CC50 at 48 h [2]: > 80 µM

CN1CCC[C@H]2C[C@H]3C[C@H](CN4CCCC[C@H]34)[C@@H]21
EC50 [1]: 8.1 µM
CC50 at 48 h [2]: > 80 µM

NC12CC3CC(CC(C3)C1)C2 [AMANTADINE]
EC50 [1]: > 80 µM
CC50 at 48 h [2]: > 80 µM

CN1CCCC2=C[C@H]3C[C@H](CN4CCCC[C@H]34)[C@@H]21
EC50 [1]: 9.6 µM
CC50 at 48 h [2]: > 80 µM

C1=C2CCCN[C@H]2[C@@H]2C[C@H]1[C@H]1CCCCN1C2
EC50 [1]: 14.5 µM
CC50 at 48 h [2]: > 80 µM
